Series [1] relates to Staphylococcus aureus. In words: Antimicrobial activity against vancomycin-susceptible-, methicillin-resistant Staphylococcus aureus 1130 by microdilution method. The series is classed as functional.
Series [2] relates to Staphylococcus aureus. The series is described as follows: Antimicrobial activity against vancomycin-intermediate-, methicillin-resistant Staphylococcus aureus 1984 assessed as time required to induce sub-MIC effect at 0.4 times MIC […] by plate counting method. The class given is functional. The gist of the method:
(§1)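 SME, viable plate count method: no prior drug exposure. About 5 × 10^6 CFU/ml in Mueller-Hinton broth at 35°C received 0.2, 0.3 or 0.4× MIC, alongside a drug-free tube. Counts were taken at the start, then every 2 h until McFarland no. 1 turbidity, as log10 CFU/ml against time. Two separate experiments, each with a new inoculum.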

For series [3], the system named is Staphylococcus aureus. In words: Antimicrobial activity against vancomycin-susceptible-, methicillin-resistant Staphylococcus aureus ATCC 33591 assessed as time required to induce post antibiotic sub-MIC effect at 0.4 times MIC […] by plate counting method. The series is classed as functional. The gist of the method: (§2)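 After 1 h preexposure to 10× MIC at 35°C and 1:1,000 dilution, cultures were split, and drug was re-added to final 0.2, 0.3 or 0.4× MIC, with a drug-free tube. Viable counts were taken every 2 h until McFarland 1 turbidity. Duration was derived from log10 CFU/ml versus time curves. Two experiments were run, each with a new inoculum.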

Series [4] has as its system Staphylococcus aureus. The series is described as follows: Antimicrobial activity against heterogenous vancomycin-intermediate-, methicillin-resistant Staphylococcus aureus 873 assessed as time required to induce post antibiotic sub-MIC effect at 0.4 times MIC […] by plate counting method. The class given is functional. In a few lines:
(§3)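 PAE was first induced with 10× MIC for 1 h at 35°C (inoculum about 5 × 10^6 CFU/ml, Mueller-Hinton broth) and ended by 1:1,000 dilution. Cultures were then split and given 0.2, 0.3 or 0.4× MIC, with one tube left without drug. Viable counts were taken before exposure, after dilution, then every 2 h until McFarland no. 1 turbidity. Two separate experiments, each with a new inoculum.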

The subject of series [5] is Staphylococcus aureus. In words: Antimicrobial activity against vancomycin-intermediate-, methicillin-resistant Staphylococcus aureus 555 assessed as time required to induce post antibiotic sub-MIC effect at 0.4 times MIC […] by plate counting method. The series is classed as functional. The gist of the method: as §3
Series [6] can be described thus: Elimination half life in healthy human at 5 mg/kg, iv. The series is classed as ADME, organism-based. On the set-up: dose 5 mg/kg, route intravenous. The following applies: in vivo, read-out: beta t1/2.
A further series relates to Streptococcus pyogenes. In words: Antimicrobial activity against Streptococcus pyogenes HMC 414 by microdilution method. The series is classed as functional.
Series [7] has as its system Staphylococcus aureus. The series is described as follows: Antimicrobial activity against vancomycin-susceptible-, methicillin-resistant Staphylococcus aureus 1130 assessed as post-antibiotic effect at 10 times MIC pre-exposed to Telavancin for 1 hr by plate counting method. The class given is functional. The gist of the method:
(§4)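 Direct colony suspensions (~5 × 10^6 CFU/ml) were exposed to 10× MIC for 1 h at 35°C with shaking in Mueller-Hinton broth, then diluted 1:1,000 to remove drug. Viable plate counts were taken before exposure, at 0 h, then every 2 h until turbidity reached McFarland 1. PAE = T − C, the time for counts to rise 1 log10 versus the unexposed control. Two separate experiments were run.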

The test system of series [8] is Staphylococcus aureus. In words: Antimicrobial activity against vancomycin-susceptible-, methicillin-resistant Staphylococcus aureus 1307 assessed as post-antibiotic effect at 10 times MIC pre-exposed to Telavancin for 1 hr by plate counting method. The class given is functional. The gist of the method:
as §4

For series [9], the system named is Staphylococcus aureus. The series is described as follows: Antimicrobial activity against vancomycin-susceptible-, methicillin-resistant Staphylococcus aureus 1306 assessed as post-antibiotic effect at 10 times MIC pre-exposed to Telavancin for 1 hr by plate counting method. The class given is functional. In a few lines: as §4
In series [10] the test system is Staphylococcus aureus. In words: Antimicrobial activity against heterogenous vancomycin-intermediate-, methicillin-resistant Staphylococcus aureus 873 assessed as post-antibiotic effect at 10 times MIC pre-exposed to Telavancin for 1 hr by plate counting method. The series is classed as functional. In a few lines:
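Viable plate count method in Mueller-Hinton broth. Direct colony suspension inoculum of about 5 × 10^6 CFU/ml was exposed to 10× MIC for 1 h at 35°C in a shaking water bath, then diluted 1:1,000 to remove drug. Counts were taken before exposure, at 0 h, then every 2 h until McFarland no. 1 turbidity. PAE = T − C, the time to a 1 log10 rise versus an unexposed growth control.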

Series [11] has as its system Staphylococcus aureus. The series is described as follows: Antimicrobial activity against vancomycin-susceptible-, methicillin-resistant Staphylococcus aureus 1307 assessed as time required to induce sub-MIC effect at 0.2 times MIC exposed for 2 hrs by plate counting method. The series is classed as functional. The gist of the method: (§5)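 Sub-MIC effect: cultures not preexposed to drug were diluted and handled as in the PA-SME procedure in Mueller-Hinton broth with final 0.2, 0.3 or 0.4× MIC, plus a drug-free control. Viable plate counts were taken every 2 h until McFarland 1 turbidity. Duration was derived from growth curves. Two experiments were run, each with a new inoculum.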

The subject of series [12] is Staphylococcus aureus. In words: Antimicrobial activity against vancomycin-intermediate-, methicillin-resistant Staphylococcus aureus 1287 assessed as time required to induce sub-MIC effect at 0.2 times MIC […] by plate counting method. The class given is functional. The gist of the method:
as §1

Series [13] concerns Staphylococcus aureus. In words: Antimicrobial activity against vancomycin-intermediate-, methicillin-resistant Staphylococcus aureus 1984 assessed as time required to induce sub-MIC effect at 0.2 times MIC […] by plate counting method. The series is classed as functional. The gist of the method:
as §1

Series [14] has as its system Staphylococcus aureus. In words: Antimicrobial activity against vancomycin-susceptible-, methicillin-resistant Staphylococcus aureus 1306 assessed as time required to induce post antibiotic sub-MIC effect at 0.2 times MIC pre-exposed to Telavancin […] by plate counting method. The series is classed as functional. In a few lines:
as §2

The test system of series [15] is Staphylococcus aureus. The series is described as follows: Antimicrobial activity against vancomycin-intermediate-, methicillin-resistant Staphylococcus aureus 770 assessed as time required to induce post antibiotic sub-MIC effect at 0.2 times MIC pre-exposed to Telavancin […] by plate counting method. The series is classed as functional. In a few lines: as §3

For series [16], the system named is Staphylococcus aureus. In words: Antimicrobial activity against vancomycin-susceptible-, methicillin-resistant Staphylococcus aureus 1130 assessed as time required to induce sub-MIC effect at 0.3 times MIC exposed for 2 hrs by plate counting method. The class given is functional. The gist of the method: as §5
The subject of series [17] is Staphylococcus aureus. In words: Antimicrobial activity against vancomycin-intermediate-, methicillin-resistant Staphylococcus aureus 1287 assessed as time required to induce sub-MIC effect at 0.3 times MIC […] by plate counting method. The series is classed as functional. In a few lines: as §1
Series [18] deals with Staphylococcus aureus. The series is described as follows: Antimicrobial activity against vancomycin-susceptible-, methicillin-resistant Staphylococcus aureus 1307 assessed as time required to induce post antibiotic sub-MIC effect at 0.3 times MIC […] by plate counting method. The series is classed as functional. In a few lines:
as §2

The subject of series [19] is Staphylococcus aureus. The series is described as follows: Antimicrobial activity against vancomycin-intermediate-, methicillin-resistant Staphylococcus aureus 770 assessed as time required to induce post antibiotic sub-MIC effect at 0.3 times MIC […] by plate counting method. The series is classed as functional. The gist of the method:
as §3

Series [20] deals with Staphylococcus aureus. The series is described as follows: Antimicrobial activity against vancomycin-intermediate-, methicillin-resistant Staphylococcus aureus 1984 assessed as time required to induce post antibiotic sub-MIC effect at 0.3 times MIC […] by plate counting method. The series is classed as functional. In a few lines:
as §3

Series [21] has as its system Staphylococcus aureus. In words: Antimicrobial activity against vancomycin-resistant-, methicillin-resistant Staphylococcus aureus 510 assessed as time required to induce post antibiotic sub-MIC effect at 0.3 times MIC […] by plate counting method. The class given is functional. In a few lines: as §2
The subject of series [22] is Staphylococcus aureus. The series is described as follows: Antimicrobial activity against vancomycin-susceptible-, methicillin-resistant Staphylococcus aureus 1307 assessed as time required to induce sub-MIC effect at 0.4 times MIC exposed for 2 hrs by plate counting method. The series is classed as functional. The gist of the method: as §5
Series [23] concerns Staphylococcus aureus. In words: Antimicrobial activity against vancomycin-susceptible-, methicillin-resistant Staphylococcus aureus 1306 assessed as time required to induce sub-MIC effect at 0.4 times MIC exposed for 2 hrs by plate counting method. The series is classed as functional. In a few lines: as §5

In brackets after ≈: the same amount, converted by molar mass. Bounds are passed on as bounds.

In the case of `CCCCCCCCCCNCCN[C@@]1(C)C[C@H](O[C@H]2[C@H](Oc3c4cc5cc3Oc3ccc(cc3Cl)[C@@H](O)[C@@H](NC(=O)[C@@H](CC(C)C)NC)C(=O)N[C@@H](CC(N)=O)C(=O)N[C@H]5C(=O)N[C@H]3C(=O)N[C@H](C(=O)N[C@H](C(=O)O)c5cc(O)c(CNCP(=O)(O)O)c(O)c5-c5cc3ccc5O)[C@H](O)c3ccc(c(Cl)c3)O4)O[C@H](CO)[C@@H](O)[C@@H]2O)O[C@@H](C)[C@H]1O` [TELAVANCIN], the MIC against Staphylococcus aureus [1] was found to be 0.12 µg/mL (≈ 0.0684 µM); against Streptococcus pyogenes, 0.06 µg/mL (≈ 0.0342 µM). Also, the PAE in the series with Staphylococcus aureus [2] is 10 h; in the series with Staphylococcus aureus [3], > 10 h; in the series with Staphylococcus aureus [4] it was 6.7 h; in the series with Staphylococcus aureus [5] it was > 10.3 h; with Staphylococcus aureus [7], 1.4 h; in the series with Staphylococcus aureus [8], 1.1 h. For the same compound, the PAE in the series with Staphylococcus aureus [9] worked out at 1.8 h; in the series on Staphylococcus aureus [10], 1.2 h; in the series on Staphylococcus aureus [11], 1 h; in the series on Staphylococcus aureus [12], 0 h; in the series with Staphylococcus aureus [13] it was 1 h; with Staphylococcus aureus [14], 2.9 h. For the same compound, the PAE was 3.8 h in the series on Staphylococcus aureus [15]; 2 h in the series with Staphylococcus aureus [16]; 0.4 h in the series on Staphylococcus aureus [17]; > 10.5 h with Staphylococcus aureus [18]; 6.3 h with Staphylococcus aureus [19]; > 10 h with Staphylococcus aureus [20]. Moreover, the PAE in the series with Staphylococcus aureus [21] was found to be 6 h; in the series on Staphylococcus aureus [22], 6.3 h; in the series on Staphylococcus aureus [23], 6 h. Further, the half-life in series [6] was > 420 min.

(Values after ChEMBL document CHEMBL1629663, “Postantibiotic effects of telavancin against 16 gram-positive organisms” (Antimicrob Agents Chemother, 2009).)
